CDK5 inh – inhibitors of human CDK5/p35 kinase, primary screen, biochemical, single concentration; inhibition, % at 10 µM; 330,000 compounds, 0.01% hits; Cyclin-dependent kinase 5 (Homo sapiens) + Cyclin-dependent kinase 5 activator 1 (Homo …; AID 488839, 2010; Recombinant CDK5/p35, ADP-Glo luminescence, 60 min;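 active means highest replicate inhibition of at least 50% and at least 75% of replicates reaching 50%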;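 further: plate controls were DMSO neutral control for no effect and GW8510 at 10 µM for full effect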
dFosB act-1 – activators of delta FosB homodimer, primary screen, biochemical, fluorescence polarization, TAMRA-CDK5 oligo, single point. purified delta FosB; percent of positive-control signal above neutral wells. activation, % at 25 µM. 340,000 compounds, 0.99% hits. AID 493131, 2011;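 active means mean activation above about 17%, with every replicate also reaching it, limit read from the data, passing the limit was not always enough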
CAL PDZ FP-1 – untagged CAL PDZ binding inhibitors, primary screen, biochemical, fluorescence polarization, HTS; AID 602252, 2012; Golgi-associated PDZ and coiled-coil motif-containing protein (Homo sapiens), Q9HD26; inhibition, % at 24.9 µM; 300,000 compounds, 0.92% hits; purified CAL PDZ, TMR-peptide fluorescence polarization, 1 h;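 active means mean inhibition of at least 30% with at least half of replicates also reaching 30%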;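 further: 0% = DMSO neutral control and 100% = excess unlabeled competitor peptide PRC23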
CAL PDZ FP-2 – CAL PDZ peptide-binding inhibitors, primary screen, biochemical, fluorescence polarization, Cer-tagged CAL PDZ, HTS. Golgi-associated PDZ and coiled-coil motif-containing protein (Homo sapiens), Q9HD26. purified CAL PDZ, TMR-peptide fluorescence polarization, 1 h. inhibition, % at 20 µM. AID 504414, 2011. 330,000 compounds, 0.02% hits;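 active means highest replicate inhibition of at least 40%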;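 further: plate controls were DMSO neutral control wells for no effect and unlabeled competitor peptide control wells for full effect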
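Control set: unlabelled peptide and DMSO controls / Material: purified CerCALP PDZ construct / Timing: 1 h incubation at room temperature before polarization reading / Doses: 20 µM, one dose / Detection: fluorescence polarization (mP)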
DYRK1A inh – rat Dyrk1A kinase inhibitors, primary screen, biochemical, single point, plate reader. ADP-Glo luminescence, NFATc1 peptide. inhibition, % at 12.5 µM. 310,000 compounds, 0.43% hits; in the data active means inhibition above about 50%;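 further: plate controls were vehicle with enzyme for no effect and no enzyme for full effect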
Rtt109 HAT inh – inhibitors of C. albicans Rtt109/Vps75 HAT, primary screen, biochemical, ThioGlo CoA-SH fluorescence, plate reader | purified Rtt109/Vps75, 4 h | inhibition, % at 34.9 µM | 330,000 compounds, 0.16% hits | AID 540336, 2011;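 active means inhibition of at least 50% in every replicate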
Target sequence (Q5AAJ8 whole entry, looked up): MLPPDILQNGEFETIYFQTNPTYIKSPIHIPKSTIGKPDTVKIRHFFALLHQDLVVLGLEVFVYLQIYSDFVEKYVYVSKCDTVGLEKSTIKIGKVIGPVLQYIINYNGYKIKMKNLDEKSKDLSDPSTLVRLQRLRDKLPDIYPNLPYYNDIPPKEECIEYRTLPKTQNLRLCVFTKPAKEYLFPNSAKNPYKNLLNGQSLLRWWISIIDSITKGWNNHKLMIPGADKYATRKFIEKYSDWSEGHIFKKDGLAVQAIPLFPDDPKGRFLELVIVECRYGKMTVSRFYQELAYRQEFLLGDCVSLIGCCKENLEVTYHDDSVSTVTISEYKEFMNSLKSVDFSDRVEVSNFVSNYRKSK
dFosB act-2 – activators of mouse delta FosB DNA binding, confirmation, biochemical, fluorescence polarization, TAMRA-CDK5 oligo, cherry-picked samples. purified delta FosB; normalised: neutral wells 0, positive control 100. 2,400 tested, under 10 active. activation, % at 24.9 µM. shares compounds with dFosB act-1;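 active means highest replicate activation at or above 34% and every replicate reaching that threshold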;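 further: higher polarization means more probe DNA bound by delta FosB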
Starred values were filed as active, the others as inactive; . = not tested or not shown. Sampled rows, rich in hits. Any-hit rate of the full collection: about 2.2%.

SMILES	CDK5 inh	dFosB act-1	CAL PDZ FP-1	CAL PDZ FP-2	DYRK1A inh	Rtt109 HAT inh	dFosB act-2
O=C(Nc1cccc2ccccc12)/C(=C\c1cccc([N+](=O)[O-])c1)NC(=O)c1cccs1	-2	-1	-1	-1	-15	0	.
Cc1ccc(NC(=O)C2CCCN(S(=O)(=O)c3ccc4[nH]c(=O)ccc4c3)C2)cc1C (stereo not given)	1	2	2	1	7	-1	.
Fc1ccc(-c2noc(-c3ccc4c(c3)CCO4)n2)cc1	1	28*	.	-2	-4	15	3
CN(Cc1cccs1)C(=O)CSc1nnnn1C	0	3	.	0	1	-7	.
Cc1ccc(-n2nnnc2SCC(=O)Nc2ccc3c(c2)OCCO3)cc1C	0	-2	-3	1	5	-5	.
C/C(=N/NC(=O)CNc1ccc(Cl)cc1C)c1ccc(C)cc1	-3	-3	-1	0	-7	-2	.
Cc1onc(-c2ccccc2)c1C(=O)NC(=S)NNC(=O)c1cc(-c2ccc(F)cc2)n[nH]1	1	29*	-4	-1	5	1	-1
O=C1Nc2c(Br)cc(Br)c3cccc1c23	1	90*	0	-2	9	5	3
CCc1ccc(OCC(=O)NNC(=O)Cc2cccs2)cc1	1	-13	2	0	-1	10	.
O=C(Nc1ccc(Br)cn1)c1cccc(-c2cc3ccccc3oc2=O)c1	-2	34*	-2	-1	1	6	0
CCOC(=O)C1=CNS(=O)(=O)NC1c1ccc(OC(C)=O)cc1 (stereo not given)	-2	2	-2	1	-2	-3	.
CCOc1cc(/C=N/Nc2nc3ccccc3[nH]2)cc(Br)c1OCC(=O)N(C)C	2	22*	2	5	3	8	2
CCN(CC(=O)Nc1ccc(NC(C)=O)cc1)C(=O)c1cc(S(=O)(=O)N2CCCCCC2)ccc1OC	-1	-15	.	-1	-4	1	.
O=C(Nc1ccc(-c2nc3ccccc3[nH]2)cc1)c1c(F)c(F)c(F)c(F)c1F	-9	29*	-2	-1	2	7	0
COc1ccc(OC)c(C2CC(=O)N3CN(c4cccc(Cl)c4)CSC3=C2C#N)c1 (stereo not given)	-1	-3	.	-1	-2	-2	.
O=c1[nH]c(NCCO)nnc1Cc1ccccc1	0	6	0	-2	-3	-14	.
O=c1[nH]c2cc([N+](=O)[O-])ccc2c2ccccc12	3	2	-3	-1	.	-9	.
N#Cc1ccc(-c2ccc(OCC(=O)NCC(=O)Nc3ccc(F)c(F)c3F)cc2)cc1	-3	42*	1	0	2	2	7
C/C(=N\NC(=O)c1nnn(-c2nonc2N)c1-c1ccc2c(c1)OCO2)c1ccc(C)cc1	-1	32*	6	0	-2	-3	1
COc1ccc(C(=O)Nc2nc3ccc4nc(C)sc4c3s2)cc1	0	23*	.	-2	17	10	3
O=C(CSc1nc2ccc(Cl)cc2[nH]1)c1c[nH]c2ccccc12	1	16	.	-4	11	-7	.
Cc1cn(-c2cc(C(=O)Nc3ccc(C)c(NC(=O)N4CCNC4=O)c3)cc(C(F)(F)F)c2)cn1	1	56*	0	1	1	-1	-2
Cc1ccc(C)c2c1[nH]c1ccccc12	1	-2	-6	0	-1	6	.
